Source: PubChem BioAssay
KCNQ1 block – inhibitors of human KCNQ1 channel, primary screen, cell-based, thallium flux, high-throughput; Potassium voltage-gated channel subfamily KQT member 1 (Homo sapiens), P51787; CHO-K1 KCNQ1, FluxOR thallium flux fluorescence; active compounds read high; B-score at 10 µM; hit rate 1.3% among 310,000; AID 2642, 2010;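 active means compounds whose thallium flux B-score, printed positive for inhibition, exceeds three library SD while starting fluorescence stays within three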;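 further: channel opened by potassium depolarization with thallium stimulus after 20 min compound exposure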
hERG protect – hERG rescue from dofetilide block, primary screen, cell-based, CHO-hERG, FluxOR thallium flux, dofetilide IC70; dofetilide IC70 present; hit rate 0.51% among 310,000; activation (rescue from dofetilide block), less the hit threshold, % at 10 µM; Voltage-gated inwardly rectifying potassium channel KCNH2 (Homo sapiens), Q12809; AID 1511, 2009;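 active means activation above the mean of controls blocked by dofetilide plus 5 SD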;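 further: thallium influx through hERG after potassium depolarization seen as dye fluorescence rise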
Target sequence (Q12809 whole entry, looked up): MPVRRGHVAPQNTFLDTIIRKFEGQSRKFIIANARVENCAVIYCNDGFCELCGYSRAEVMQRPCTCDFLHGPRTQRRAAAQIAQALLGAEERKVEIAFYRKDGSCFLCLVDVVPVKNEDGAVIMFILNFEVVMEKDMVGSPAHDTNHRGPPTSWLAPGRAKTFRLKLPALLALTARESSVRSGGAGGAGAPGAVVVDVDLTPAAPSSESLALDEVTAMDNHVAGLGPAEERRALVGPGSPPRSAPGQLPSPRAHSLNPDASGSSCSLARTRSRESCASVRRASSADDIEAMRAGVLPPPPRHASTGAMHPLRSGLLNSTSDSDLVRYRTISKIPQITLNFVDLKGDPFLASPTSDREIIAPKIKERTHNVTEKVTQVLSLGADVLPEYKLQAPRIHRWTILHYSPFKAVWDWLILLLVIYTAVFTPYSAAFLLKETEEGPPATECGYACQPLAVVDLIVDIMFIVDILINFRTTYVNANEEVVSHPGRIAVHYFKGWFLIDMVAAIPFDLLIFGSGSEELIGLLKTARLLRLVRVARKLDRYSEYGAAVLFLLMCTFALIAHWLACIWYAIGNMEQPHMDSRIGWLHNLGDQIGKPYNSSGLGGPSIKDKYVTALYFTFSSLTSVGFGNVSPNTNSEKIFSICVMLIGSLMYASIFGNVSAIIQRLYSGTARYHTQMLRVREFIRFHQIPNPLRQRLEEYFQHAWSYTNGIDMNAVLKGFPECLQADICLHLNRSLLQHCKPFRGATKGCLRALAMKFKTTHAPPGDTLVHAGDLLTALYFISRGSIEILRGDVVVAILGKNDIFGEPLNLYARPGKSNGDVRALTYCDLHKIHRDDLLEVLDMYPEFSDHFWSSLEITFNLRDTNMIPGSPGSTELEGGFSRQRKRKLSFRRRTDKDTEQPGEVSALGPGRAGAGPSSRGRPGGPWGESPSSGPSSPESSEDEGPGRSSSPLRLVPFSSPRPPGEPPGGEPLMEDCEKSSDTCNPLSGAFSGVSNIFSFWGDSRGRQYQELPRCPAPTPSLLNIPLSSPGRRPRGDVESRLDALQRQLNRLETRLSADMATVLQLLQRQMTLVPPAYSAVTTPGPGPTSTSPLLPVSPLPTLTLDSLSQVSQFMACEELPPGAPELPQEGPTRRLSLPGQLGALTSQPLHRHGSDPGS
KCNQ1 act – potentiators or activators of KCNQ1 channel, primary screen, cell-based, thallium flux, high-throughput; CHO-K1 KCNQ1, thallium flux FluxOR fluorescence; active compounds read high; B-score at 10 µM; AID 2648, 2010; hit rate 0.35% among 310,000;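 active means fluorescence ratio B-score, a plate-corrected score, at least three library SD, with initial intensity B-score within 5 SD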
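Assay system: stable KCNQ1 CHO-K1 line; medium: assay buffer, equal DMSO in all wells; timing: 90 min dye loading and 20 min compound exposure, both at room temperature; technique: kinetic FluxOR thallium fluorescence, 10-s 1-Hz baseline, 110-s post-stimulus read; read-out basis: B score of baseline-normalized fluorescence ratio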
KCNK9 inh – KCNK9 potassium channel inhibitors, primary screen, HEK293 cells, thallium flux; Potassium channel subfamily K member 9 (Homo sapiens), Q9NPC2; FluxOR thallium flux fluorescence; active compounds read low; B-score at 10 µM; hit rate 1.2% among 310,000;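 active means ratio B-score over 3 SD below the library mean, with starting fluorescence within 5 SD of its mean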;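 further: negative B-score means less thallium flux so channel inhibition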
Kir21 inh – inhibitors of mouse Kir2.1 inward-rectifier potassium channel; Inward rectifier potassium channel 2 (Mus musculus), P35561; HEK293-Kir2.1, FluxOR thallium flux fluorescence; active compounds read low; B-score at 10 µM; hit rate 0.85% among 310,000; AID 1672, 2009;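 active means fluorescence ratio B-score at or below minus 3 SD of library scores, with starting-brightness B-score within 2 SD, cut at about -4.2 in these data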;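 further: channel flux triggered by added potassium and thallium sulfate stimulus; B-score of peak minus minimum fluorescence over baseline after thallium stimulus; more negative B-score means stronger Kir2.1 block with less thallium influx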
KCNK3 inh – human KCNK3 channel inhibitors, primary screen, CHO cells, FluxOR thallium flux, B-score. FluxOR fluorescence; active compounds read low. B-score at 10 µM. hit rate 0.84% among 340,000. AID 602410, 2012;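 active means B-score under library mean minus 4 SD, starting fluorescence ratio at most library mean plus 5 SD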;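 further: more negative B-score means stronger inhibition of thallium flux through KCNK3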
The depositor's hits bear a star; i = inactive; / = not tested or not shown. Only some compounds are listed: those with a hit (about 3.7% of all), similar ones and a draw of the others.

SMILES	KCNQ1 block	hERG protect	KCNQ1 act	KCNK9 inh	Kir21 inh	KCNK3 inh
COc1ccccc1CNC(=O)COC(=O)C1CCN(c2ccc(C(F)(F)F)cn2)CC1	i	-16	i	i	-0.84	i
O=C(CN(c1cccc(Br)c1)S(=O)(=O)c1ccccc1)N/N=C/c1cc([N+](=O)[O-])ccc1O	16*	-20	i	i	-0.02	i
CC1CCCC(C)N1C(=O)COC(=O)c1ccccc1O (centres undefined)	/	/	/	/	/	i
CC(/C=N/n1c(C2CCCCC2)n[nH]c1=S)=C\c1ccccc1	i	-8	21*	i	-0.02	i
NS(=O)(=O)c1ccc(CCNC(=O)CSc2ccc3ccccc3c2)cc1	i	11*	i	i	0.78	i
O=C(NC(=S)Nc1nc(-c2ccc([N+](=O)[O-])cc2)cs1)c1ccco1	i	15*	21*	i	-0.09	i
COc1ccc(CCN2CC(C(=O)NCC(=O)Nc3ccc(F)c(F)c3)CC2=O)cc1OC (centres undefined)	i	-15	i	i	0.34	i
CCOC(=O)C(=O)Nc1ccc(Oc2ccccc2)cc1	i	-1	i	i	0.09	i
COc1ccc(/C=N/NC(=O)c2cc(-c3ccc(C)cc3C)nc3ccccc23)cc1COC(C)=O	i	-7	i	i	-0.01	-8.8*
CC(NCCC1(Cc2ccccc2Cl)CCOC(C)(C)C1)c1cccs1 (centres undefined)	i	-16	i	i	-4.9*	i
O=C(COc1ccc2c(c1)OCO2)Nc1ccccc1F	i	-10	i	i	0.49	i
COc1cccc(NC(=S)N2CCN(c3ccccn3)CC2)c1	i	-7	i	i	0.37	i
O=C(CSc1nc2ccc([N+](=O)[O-])cc2[nH]1)NC1CCCCCC1	14*	-12	i	i	-0.87	i
CC(C)Oc1ccc(CNC(=O)Cn2c(=O)oc3ccccc32)cc1	i	1	i	i	0.59	i
CCn1c(NCc2ccccc2NS(=O)(=O)c2ccc(C)cc2)nc2ccccc21	i	-7	i	i	0.02	i
CC(OC(=O)c1ccco1)C(=O)Nc1ncc(Cl)cc1Cl (centres undefined)	/	/	/	/	/	i
O=C(Nc1cccc(Cl)c1)Nc1cnccn1	i	-3	i	i	0.45	i
Cc1ccc(C(=O)NNC(=S)Nc2cccc(Cl)c2Cl)cc1[N+](=O)[O-]	9*	-10	i	i	-1.7	i
Cc1ccc(-n2cc(CN3CCN(c4ccccn4)CC3)c(-c3ccc(F)cc3)n2)cc1	6*	-15	i	i	1.2	i
COc1ccccc1CNS(=O)(=O)c1ccc2c(c1)CCCN2C(C)=O	i	-5	i	i	-1	i
Cc1ccc(C(=O)c2no[n+]([O-])c2C(=O)c2ccc(C)cc2)cc1	i	-26	i	i	-7.9*	i
Cc1cc(C(=O)CSc2nnnn2-c2ccccc2)c(C)n1-c1ccc2c(c1)OCO2	i	-13	i	i	-0.43	i
OC1CCC(NC(=S)Nc2ccc(SC(F)F)cc2)CC1 (centres undefined)	i	-6	i	i	-0.51	i
CC1CCCCC1NC(=O)CN1CCN(S(=O)(=O)c2ccc(Br)s2)CC1 (centres undefined)	/	/	/	/	/	i
Cc1c(C(=O)N2CCN(c3ccccn3)CC2)oc2c(F)cccc12	i	-6	i	i	1.9	i
SMILES	KCNQ1 block	hERG protect	KCNQ1 act	KCNK9 inh	Kir21 inh	KCNK3 inh
Cc1ccc(C(=O)COc2cc(O)c3c(=O)cc(-c4ccccc4)oc3c2)cc1	i	-1	i	i	0.1	i
COCCn1c(C)cc(C(=O)COc2ccc(N(C)S(=O)(=O)c3ccc(C)cc3)cc2)c1C	/	/	/	/	/	i
CSc1ccccc1NC(=S)N/N=C/c1cccn1Cc1cccc(C)c1	i	-18	i	-6.6*	2.6	i
COc1ccc(CNC(=O)C2CCC(CNc3c(N4CCC(C)CC4)c(=O)c3=O)CC2)cc1 (centres undefined)	i	-8	i	i	-0.09	i
CC(=O)Nc1cccc(C(=O)Nc2ccccc2N2CCOCC2)c1	i	-12	i	i	-2.5	i
CCn1c(COc2ccc(C)cc2)nnc1SCC(=O)C(C)(C)C	i	0	i	i	-2.7	i
COc1ccccc1OCCNC(=O)c1ccc(C)o1	i	-14	i	i	1	i
Cc1ccccc1OCc1nc2ccccc2c(=O)n1/N=C/c1c[nH]c2ccccc12	i	-4	i	i	0.16	i
CCCc1nc2ccccc2n1CCc1ccccc1	i	-9	i	i	-6.3*	i
O=C(Nc1ccc(CN2CCOCC2)cc1)c1ccc(-c2cccc(Cl)c2)o1	i	-30	i	i	-1.3	i
Cc1ccc(-c2csc3ncn(CC(N)=O)c(=O)c23)cc1C	i	-2	i	i	0.36	i
CCOC(=O)/C(=N/Nc1ccc(Br)cc1)N1CC(C)OC(C)C1 (centres undefined)	/	/	/	/	/	-8.7*
CCOc1ccc(N=Nc2cc(C(C)C)ccc2O)cc1	i	9.1*	i	i	1.6	i
S=c1nc(C2CC2)[nH]c2ccccc12	i	20*	29*	i	2	i
COc1ccc(/C(=C/c2ccc(OC(F)F)c(OC)c2)C(=O)O)cc1OC	i	-4	i	i	2.9	i
O=C(O)Cc1ccc(NC(=O)C2CC=CCC2C(=O)O)cc1 (centres undefined)	i	8.7*	i	i	0.19	/
C#CCOCCOCCOCCNc1nc(N2CCN(C(=O)Cn3cc(CCO)nn3)CC2)nc(N2CCN(C(=O)[C@H](Cc3ccc(O)cc3)n3cc(CCO)nn3)CC2)n1	/	/	/	/	/	i
COC(=O)[C@@]12CCCN1[C@H](c1ccc(-c3cccc(Cl)c3)cc1)[C@H]1C(=O)N(C)C(=O)[C@H]12	i	-15	i	-7.1*	-0.98	i
CNC(=O)c1c(NC(=O)CCS(=O)(=O)c2ccc(C)cc2)sc2c1CCN(C(=O)OC)C2	i	-10	i	i	0.84	i
